Experimental data from publication PMC11327602 (Heliyon, 2024).

What was measured:
[1] = DPPH free radical scavenging activity
[2] = Superoxide anion scavenging assay
[3] = target: jack bean urease (Canavalia ensiformis, UniProt P07374); experiment: Urease inhibition assay; type: biochemical
[4] = target: Bacillus Pasteurii urease (Sporosarcina pasteurii, UniProt P41020); experiment: Urease inhibition assay; type: biochemical; settings: Enzyme (SEM ±) B.P Urease, IC50, mean ± SEM, 3 experiments
Sequence of Bacillus Pasteurii urease (P41020 whole entry): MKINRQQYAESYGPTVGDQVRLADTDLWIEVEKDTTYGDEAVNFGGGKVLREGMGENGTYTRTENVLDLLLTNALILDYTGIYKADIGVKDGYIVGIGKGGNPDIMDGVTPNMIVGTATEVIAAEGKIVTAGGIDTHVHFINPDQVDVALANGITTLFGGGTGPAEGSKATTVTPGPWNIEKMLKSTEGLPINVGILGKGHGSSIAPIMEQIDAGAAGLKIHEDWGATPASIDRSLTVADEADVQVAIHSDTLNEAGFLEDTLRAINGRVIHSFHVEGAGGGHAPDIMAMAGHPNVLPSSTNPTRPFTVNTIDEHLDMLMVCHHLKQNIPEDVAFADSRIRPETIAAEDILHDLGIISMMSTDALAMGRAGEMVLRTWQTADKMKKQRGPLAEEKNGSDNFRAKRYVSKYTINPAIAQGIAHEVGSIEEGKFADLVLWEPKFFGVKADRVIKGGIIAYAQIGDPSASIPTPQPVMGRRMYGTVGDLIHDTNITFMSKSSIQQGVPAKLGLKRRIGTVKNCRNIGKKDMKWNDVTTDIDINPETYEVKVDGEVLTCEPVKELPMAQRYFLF
Sequence of Bacillus Pasteurii urease (P41021 whole entry partner): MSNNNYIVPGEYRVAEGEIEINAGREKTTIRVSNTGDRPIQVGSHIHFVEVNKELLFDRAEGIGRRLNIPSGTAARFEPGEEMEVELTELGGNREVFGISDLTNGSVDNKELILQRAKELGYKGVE
Sequence of Bacillus Pasteurii urease (P41022 whole entry partner): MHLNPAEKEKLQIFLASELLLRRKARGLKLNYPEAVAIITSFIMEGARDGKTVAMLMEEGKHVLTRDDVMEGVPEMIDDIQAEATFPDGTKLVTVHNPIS

[5] = target: α-Glucosidase (Saccharomyces cerevisiae, UniProt P53341); experiment: α-Glucosidase inhibition assay; type: biochemical
Sequence of α-Glucosidase (P53341 whole entry): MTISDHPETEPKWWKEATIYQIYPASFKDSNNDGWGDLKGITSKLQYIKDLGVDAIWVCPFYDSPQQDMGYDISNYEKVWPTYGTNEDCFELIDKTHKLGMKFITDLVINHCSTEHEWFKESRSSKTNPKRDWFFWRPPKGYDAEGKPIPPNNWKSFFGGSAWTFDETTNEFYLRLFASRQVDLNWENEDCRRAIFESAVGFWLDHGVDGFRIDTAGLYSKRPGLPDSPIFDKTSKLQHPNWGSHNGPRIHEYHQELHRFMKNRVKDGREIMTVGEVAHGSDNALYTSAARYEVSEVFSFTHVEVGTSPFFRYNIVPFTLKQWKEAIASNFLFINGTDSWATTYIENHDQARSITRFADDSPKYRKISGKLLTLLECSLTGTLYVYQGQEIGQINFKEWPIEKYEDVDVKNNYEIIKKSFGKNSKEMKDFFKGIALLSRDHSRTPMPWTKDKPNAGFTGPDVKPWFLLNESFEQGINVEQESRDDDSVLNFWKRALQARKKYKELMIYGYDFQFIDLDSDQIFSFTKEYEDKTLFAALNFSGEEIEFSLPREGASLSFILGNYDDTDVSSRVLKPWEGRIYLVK
In short: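 Test compound (200–800 μg/mL) pre-incubated 5 min at 37 °C with 2 % w/v starch (sucrose) solution in 0.2 M Tris buffer, pH 8.0. 5 mM p-nitrophenyl-α-D-glucopyranoside added intermittently, then α-glucosidase (1 U/mL), 40 min at 35 °C. Stopped with […]; absorbance read at 405 nm. % inhibition = (control − sample)/control × 100; samples above 50 % taken to IC50.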

[6] = ABTS method

Sequence of jack bean urease (P07374 whole entry, looked up): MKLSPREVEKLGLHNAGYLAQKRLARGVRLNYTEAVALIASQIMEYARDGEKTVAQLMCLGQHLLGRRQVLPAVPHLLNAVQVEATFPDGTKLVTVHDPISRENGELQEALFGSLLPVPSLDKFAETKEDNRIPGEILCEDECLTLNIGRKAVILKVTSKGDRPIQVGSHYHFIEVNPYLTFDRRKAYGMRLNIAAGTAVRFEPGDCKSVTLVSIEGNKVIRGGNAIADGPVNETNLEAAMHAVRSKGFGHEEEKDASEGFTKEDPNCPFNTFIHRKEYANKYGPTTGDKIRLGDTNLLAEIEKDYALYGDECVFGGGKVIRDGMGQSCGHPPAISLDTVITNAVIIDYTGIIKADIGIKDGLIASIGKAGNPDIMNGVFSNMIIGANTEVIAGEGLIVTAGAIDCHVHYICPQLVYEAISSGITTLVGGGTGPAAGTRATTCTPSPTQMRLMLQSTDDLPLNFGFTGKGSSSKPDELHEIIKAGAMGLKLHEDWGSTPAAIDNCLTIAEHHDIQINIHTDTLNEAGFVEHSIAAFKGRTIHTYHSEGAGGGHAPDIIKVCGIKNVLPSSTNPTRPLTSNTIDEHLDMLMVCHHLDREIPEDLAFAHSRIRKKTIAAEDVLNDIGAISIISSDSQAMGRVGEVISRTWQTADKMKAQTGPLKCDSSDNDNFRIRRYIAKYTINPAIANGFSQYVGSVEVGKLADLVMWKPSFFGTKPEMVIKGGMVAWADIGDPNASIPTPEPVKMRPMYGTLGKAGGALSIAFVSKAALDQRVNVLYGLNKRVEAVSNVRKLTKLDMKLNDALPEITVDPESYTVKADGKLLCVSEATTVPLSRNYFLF

CN(c1nccs1)S(=O)(=O)c1ccc([N+](=O)[O-])cc1 [Compound 39, N-Methyl-4-nitro-N-(thiazol-2-yl)benzenesulfonamide]
DPPH % Scavenging ([1]; 25 μM): 15.04 ± 0.05%
DPPH % Scavenging ([1]; 50 μM): 55.02 ± 0.08%
DPPH % Scavenging ([1]; 75 μM): 77.08 ± 0.11%
DPPH % Scavenging ([1]; 100 μM): 91.01 ± 0.34%
IC50 ([1]; read-out: DPPH scavenging IC50): 43.02 ± 0.13 µM
superoxide anion % scavenging ([2]; 25 μM): 22.2 ± 0.01%
superoxide anion % scavenging ([2]; 50 μM): 48.5 ± 0.17%
superoxide anion % scavenging ([2]; 75 μM): 71.4 ± 0.34%
superoxide anion % scavenging ([2]; 100 μM): 93.8 ± 0.11%
IC50 ([2]; read-out: superoxide anion scavenging IC50): 54.1 ± 0.55 µM
Types of inhibition (urease) [3]: Non-competitive
IC50 ([3]; Enzyme (SEM ±) J.B Urease, IC50, mean ± SEM, 3 experiments): 38.17 ± 0.01 µM
IC50 [4]: 43.71 ± 0.13 µM
Type of Inhibition (α-glucosidase and α-amylase) [5]: Non-competitive
inhibition against both enzymes (α-glucosidase and α-amylase), in words [5]: weak inhibition
ABTS % Scavenging ([6]; 10 μM): 24.02 ± 0.05%
ABTS % Scavenging ([6]; 20 μM): 39.01 ± 0.3%
ABTS % Scavenging ([6]; 30 μM): 47.06 ± 0.1%
ABTS % Scavenging ([6]; 40 μM): 72.11 ± 0.09%
ABTS % Scavenging ([6]; 50 μM): 102.03 ± 0.01%
IC50 ([6]; read-out: ABTS scavenging IC50): 36.09 ± 0.15 µM
